The term AUC(0-inf) denotes the area under the concentration-time curve extrapolated to infinity. Read a high AUC(0-inf) as more exposure. A word on the MIC90: it is the lowest concentration that inhibits either 90% of growth or 90% of the strains tested, depending on the study. Usually MIC stands for the lowest concentration found to suppress growth. What is called clearance is the volume of plasma or blood freed of the substance per unit of time. Usually MRT inf stands for the average time that molecules of a dose stay in the body. The term half-life denotes the time in which the quantity being followed falls by half. One may read the AUC(0-t) as the area under the concentration-time curve up to a stated or last time point. Higher therefore signals more exposure.

This note sets out measurements from ChEMBL document CHEMBL4052823, “Extra Sugar on Vancomycin: New Analogues for Combating Multidrug-Resistant Staphylococcus aureus and Vancomycin-Resistant Enterococci” (J Med Chem, 2018).

Each structure is given as a SMILES string. ≈ marks a conversion by molar mass, not a printed value. Calls of active or inactive are those of the source. The calls are words filed in the database; no cut-off is given here.

A short description of data set [1]: AUC (infinity) in CD1 mouse at 5 mg/kg, iv. In kind it is ADME, organism-based. More on the design: dose 5 mg/kg, route intravenous, time infinity. To be noted: in vivo. The method in brief:
(§1)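 Fasted male CD-1 mice (18−22 g), 5 mg/kg single dose into the tail vein, 6 per group. Blood sampled at 0.25, 0.75, 2, 4, 8 and 24 h and analysed by UPLC-MS/MS. T1/2, AUClast, AUCINF_obs, CL_obs, MRTINF_obs and VSS_obs were calculated for each animal from its time−concentration curve.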

Data set [2] in a line: Binding affinity to Ac2Lys-dAla-dAla at 2 mM by 1H-13C HSQC NMR method. Put shortly:
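Constant-time [13C,1H]-HSQC at 600 MHz. The compound (2 mM in D2O, pH 3.1, 25 °C) was recorded alone, then again after adding Ac2Lys-dAla-dAla to a final 10 mM under the same conditions. Spectra were overlaid.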

The test system of data set [3] is Staphylococcus aureus. In words: Antibacterial activity against vancomycin/methicillin-susceptible Staphylococcus aureus Newman […] after 24 hrs by broth microdilution method. In kind it is functional. Put shortly:
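Broth microdilution in cation-adjusted Mueller-Hinton II broth. […] Each well received ~10^5 CFU of exponential-phase bacteria and was incubated at 37 °C for 24 h. MIC was taken as the lowest concentration giving complete growth inhibition, interpreted per CLSI.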
A general note: Dilution methods test growth across graded concentrations, often in twofold steps.

In data set [4] the test system is Staphylococcus aureus. In words: Antibacterial activity against healthcare-associated methicillin-resistant/vancomycin-intermediate Staphylococcus aureus Mu50 infected in BALB/c mouse assessed as decrease in liver CFU levels at 7 mg/kg, ip administered twice in 24 hrs interval measured after 5 days. In kind it is functional, organism-based. The method in brief:
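Female BALB/c mice, 6−8 weeks old, were anesthetized with pentobarbital and infected retro-orbitally with ~3.8 × 10^8 CFU of exponential-phase Mu50, 12 per group. Treatment started 1 h post-infection: 7 mg/kg ip in sterile water, two doses 24 h apart. At day 5 mice were euthanized and liver homogenates plated on TSA for CFU counts. Groups were compared by two-tailed Mann−Whitney test.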

Data set [5] in a line: Volume of distribution at steady state in CD1 mouse at 5 mg/kg, iv. In kind it is ADME, organism-based. The note with it: in vivo, read-out: Vdss. The method in brief: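 Fasted male CD-1 mice (18−22 g), 5 mg/kg single dose into the tail vein, 6 per group. T1/2, AUClast, AUCINF_obs, CL_obs, MRTINF_obs and VSS_obs were calculated for each animal from its time−concentration curve.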

For data set [6], the system named is L02. In words: Cytotoxicity against human HL7702 cells assessed as decrease in cell viability at 10 to 100 uM after 72 hrs by CCK8 assay. Format: cell-based. To be noted: l02, 72 h. The method in brief:
(§2)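 HK-2 and HL-7702 cells were seeded at ~5000 cells/well, incubated overnight, then exposed to compound at final 10, 50 and 100 μM for 72 h. CCK-8 was added for 1.5 h at 37 °C and OD450 read. Viability was OD treated / OD untreated × 100, with triplicates.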

In data set [7] the test system is Staphylococcus aureus. In words: Antibacterial activity against methicillin-resistant Staphylococcus aureus USA300 LAC infected in BALB/c mouse assessed as mouse survival rate at 7 mg/kg, ip administered as single dose measured after 10 days relative to control. The note with it: 240 h. In kind it is functional. The method in brief: (§3)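 Female BALB/c mice, 6−8 weeks old, were anesthetized with pentobarbital and infected retro-orbitally with ~2.35 × 10^8 CFU of exponential-phase USA300 LAC, 15 per group. A single 7 mg/kg ip dose was given 1 h after infection. Deaths were recorded daily to build survival curves.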

The subject of data set [8] is Enterococcus faecium. In words: Antibacterial activity against glycopeptide-resistant Enterococcus faecium Efm-HS-0649 vanA after 24 hrs by broth microdilution method. In kind it is functional. The note with it: Efm-HS-0649, 24 h. Put shortly:
(§4)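 Broth microdilution in cation-adjusted Mueller-Hinton II broth. DMSO stocks were diluted in broth and twofold serially from 128 to 0.0625 μg/mL or lower. Each well was inoculated with ~10^5 CFU of exponential-phase bacteria and incubated at 37 °C for 24 h. MIC was the lowest concentration giving complete growth inhibition, read per CLSI. Growth controls contained broth plus DMSO.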

Data set [9] deals with Blood. In words: Drug uptake in CD1 mouse blood at 5 mg/kg, iv. In kind it is ADME, organism-based. To be noted: in vivo. Put shortly:
as §1

Data set [10] deals with Enterococcus faecium. In words: Potency index, ratio of oritavancin MIC90 to test compound MIC90 for glycopeptide-resistant Enterococcus faecium Efm-HS-vb01 vanB. In kind it is functional.
In data set [11] the test system is Staphylococcus aureus. In words: Antibacterial activity against healthcare-associated methicillin-resistant/vancomycin-intermediate Staphylococcus aureus Mu50 after 24 hrs by broth microdilution method. Format: functional. To be noted: Mu50, 24 h. Put shortly:
as §4

For data set [12], the system named is Enterococcus faecium. In words: Antibacterial activity against glycopeptide-resistant Enterococcus faecium Efm-HS-0847 vanM after 24 hrs by broth microdilution method. Format: functional. To be noted: Efm-HS-0847, 24 h. The method in brief:
as §4

A short description of data set [13]: Clearance in CD1 mouse at 5 mg/kg, iv. Format: ADME, organism-based. The note with it: in vivo. The method in brief:
as §1

Data set [14] has as its system HK-2. In words: Cytotoxicity against human HK2 cells assessed as decrease in cell viability at 10 to 100 uM after 72 hrs by CCK8 assay. In kind it is cell-based. The note with it: hk-2, 72 h. The method in brief:
as §2
In general terms: Tetrazolium dyes change colour on reduction, which living cells bring about.

Data set [15] can be described thus: MRT (infinity) in CD1 mouse at 5 mg/kg, iv. Format: ADME, organism-based. To be noted: in vivo. Put shortly: as §1
Data set [16] has as its system Enterococcus faecium. In words: Antibacterial activity against glycopeptide-resistant Enterococcus faecium Efm-HS-06188 vanA after 24 hrs by broth microdilution method. In kind it is functional. To be noted: Efm-HS-06188, 24 h. Put shortly:
as §4

Data set [17] can be described thus: Half life in CD1 mouse at 5 mg/kg, iv. Format: ADME, organism-based. To be noted: in vivo. The method in brief: as §1
Data set [18] deals with Enterococcus faecium. In words: Potency index, ratio of telavancin MIC90 to test compound MIC90 for glycopeptide-resistant Enterococcus faecium Efm-HS-vb01 vanB. In kind it is functional.
Data set [19] relates to Enterococcus faecium. In words: Antibacterial activity against glycopeptide-resistant Enterococcus faecium Efm-HS-vb01 vanB after 24 hrs by broth microdilution method. The note with it: Efm-HS-vb01, 24 h. Format: functional. Put shortly: as §4
Data set [20] is described as follows: AUClast in CD1 mouse at 5 mg/kg, iv. The note with it: in vivo. Format: ADME, organism-based. Set-up: dose 5 mg/kg, route intravenous, time 0 - last. Put shortly:
as §1

In data set [21] the test system is Staphylococcus aureus. In words: Potency index, ratio of telavancin MIC90 to test compound MIC90 for vancomycin/methicillin-susceptible Staphylococcus aureus Newman […]. In kind it is functional.
Data set [22] deals with Enterococcus faecium. In words: Antibacterial activity against glycopeptide-resistant Enterococcus faecium Efm-HS-08257 vanM after 24 hrs by broth microdilution method. Format: functional. To be noted: Efm-HS-08257, 24 h. Put shortly:
as §4

Data set [23] concerns Staphylococcus aureus. In words: Antibacterial activity against methicillin-resistant Staphylococcus aureus USA300 LAC infected in BALB/c mouse assessed as increase in mouse survival rate at 7 mg/kg, ip administered as single dose after 10 days relative to control. Format: functional, organism-based. Put shortly: as §3

On to `CN[C@H](CC(C)C)C(=O)N[C@H]1C(=O)N[C@@H](CC(N)=O)C(=O)N[C@H]2C(=O)N[C@H]3C(=O)N[C@H](C(=O)N[C@H](C(=O)O)c4cc(O)c(CNCCO[C@@H]5O[C@H](CO)[C@H](O)[C@H](O)[C@H]5O)c(O)c4-c4cc3ccc4O)[C@H](O)c3ccc(c(Cl)c3)Oc3cc2cc(c3O[C@@H]2O[C@H](CO)[C@@H](O)[C@H](O)[C@H]2O[C@H]2C[C@](C)(NCc3ccc(-c4ccc(C(F)(F)F)cc4)cc3)[C@H](O)[C@H](C)O2)Oc2ccc(cc2Cl)[C@H]1O`, for which the AUC(0-inf) in data set [1] was determined as 20000 ng·h/mL. Further, the outcome in [2] and in [4] was Active. For the same compound, the MIC90 in data set [3] was 0.03 µg/mL (≈ 0.0156 µM); in data set [11], 0.25 µg/mL (≈ 0.13 µM). In addition, in [5], the Vd stood at 1.08 L/kg. Also, the Activity entry in data set [6] and in data set [14] was “Non-Toxic” in each case. In data set [7], the survival at 7 mg/kg is 86.7%. Moreover, the minimum inhibitory concentration (MIC) is 2 µg/mL (≈ 1.04 µM) in data set [8]; 8 µg/mL (≈ 4.17 µM) in data set [12]; 1 µg/mL (≈ 0.521 µM) in [16]; not above 0.06 µg/mL in data set [19]; 2 µg/mL (≈ 1.04 µM) in [22]. For the same compound, the Drug uptake in data set [9] was more than 1 µg/mL. For the same compound, the Ratio in data set [10] is reported as 4; in [18] it was 16; in [21], 8 - 16. In [13], this compound showed a clearance of 4.42 mL/min/kg. The MRT inf in data set [15] turned out to be 4.21 h. This compound also gave a half-life in [17] of 176 min. Besides, the AUC(0-t) in [20] came to 16600 ng·h/mL.

In data set [1], `CN[C@H](CC(C)C)C(=O)N[C@H]1C(=O)N[C@@H](CC(N)=O)C(=O)N[C@H]2C(=O)N[C@H]3C(=O)N[C@H](C(=O)N[C@H](C(=O)O)c4cc(O)c(CN[C@H]5C(O)O[C@H](CO)[C@H](O)[C@@H]5O)c(O)c4-c4cc3ccc4O)[C@H](O)c3ccc(c(Cl)c3)Oc3cc2cc(c3O[C@@H]2O[C@H](CO)[C@@H](O)[C@H](O)[C@H]2O[C@H]2C[C@](C)(NCc3ccc(-c4ccc(C(F)(F)F)cc4)cc3)[C@H](O)[C@H](C)O2)Oc2ccc(cc2Cl)[C@H]1O` (stereo not given in full) had an AUC(0-inf) of 24300 ng·h/mL. In addition, the MIC90 in data set [3] came out at 0.015 µg/mL (≈ 0.008 µM); in [11] it was 0.12 µg/mL (≈ 0.064 µM). In addition, the Vd in data set [5] amounted to 0.9 L/kg. Besides, the MIC in [8] was 1 µg/mL (≈ 0.533 µM); in data set [12], 4 µg/mL (≈ 2.13 µM); in data set [16], 1 µg/mL (≈ 0.533 µM); in data set [19], not above 0.06 µg/mL; in data set [22] it was 2 µg/mL (≈ 1.07 µM). In data set [9], this compound showed a Drug uptake of more than 1 µg/mL. Also, the Ratio was 4 in [10], 16 in data set [18] and 8 - 16 in [21]. This compound also came in with a clearance in [13] of 3.45 mL/min/kg. The compound further returned an MRT inf in data set [15] of 4.41 h. Further, the half-life in data set [17] is 207 min. The same compound yielded an area under the curve AUC(0-t) in [20] of 20100 ng·h/mL. Moreover, the outcome in data set [23] was Active.
